Results on 5 molecules are retold here after ChEMBL document CHEMBL1156334, “New Angiopep-modified doxorubicin (ANG1007) and etoposide (ANG1009) chemotherapeutics with increased brain penetration” (J Med Chem, 2010).

The test system of one series is SK-HEP1. The experiment in a line: Cytotoxicity against human SKHEP1 cells after 48 hrs by [3H]thymidine incorporation assay. Format: functional, cell-based. In short, it runs like this: (§1)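 Tumor cells were seeded at 5000 per well and exposed to increasing drug concentrations for 48 h. The medium was then aspirated and cells pulse-labeled for 2 h at 37 °C in fresh medium with 2 μCi/mL [methyl-3H]thymidine. Cells were harvested and tritium was counted by scintillation. Incorporation was plotted against concentration to estimate IC50.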
In general terms: Uptake of a labelled nucleoside into DNA is a usual measure of proliferation.

The nature of series [1]: Cell cycle arrest in human U87MG cells assessed as accumulation at G0/G1 phase at 1 uM after 24 hrs by flow cytometry. Format: functional, cell-based. To be noted: U-87MG ATCC. In short, it runs like this:
(§2)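 Exponentially growing U87 MG cells in flasks were treated with drug or left untreated as controls. Cells were trypsinized, washed twice in PBS, fixed in 70% ice-cold ethanol, and stained with 50 μg/mL propidium iodide plus 0.5 mg/mL RNase in 10 mM Tris, 5 mM MgCl2. DNA content was measured by flow cytometry and given as % of cells per phase, from one representative of three experiments.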

Another series concerns NCI-H460. The series can be described thus: Cytotoxicity against human NCI-H460 cells after 48 hrs by [3H]thymidine incorporation assay. Type of series: functional, cell-based. In short, it runs like this:
as §1

A short description of series [2]: Cell cycle arrest in human U87MG cells assessed as accumulation at G2/M phase at 1 uM after 24 hrs by flow cytometry. Format: functional, cell-based. To be noted: U-87MG ATCC. In short, it runs like this:
as §2

In a further series the test system is Brain. The experiment in a line: Drug uptake in perfused mouse brain assessed as blood-brain transfer coefficient. Format: ADME, tissue-based. The note with it: in vivo. In short, it runs like this:
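In situ brain perfusion was done in adult male CD-1 mice. Radiolabeled drug in Krebs/bicarbonate buffer (gassed 95% O2/5% CO2, pH 7.4, 37 °C) was infused into the carotid artery for 0.5, 1, 2 or 4 min, then washed out tracer-free for 60 s. Brain homogenate radioactivity was counted (γ or liquid scintillation) and expressed as apparent Vd. Vd versus time was fitted by least-squares regression.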

Series [3] is described as follows: Cytotoxicity against human U87MG cells after 48 hrs by [3H]thymidine incorporation assay. Type of series: functional, cell-based, U-87MG ATCC. To be noted: U-87 MG. Summed up:
as §1

The nature of series [4]: Cell cycle arrest in human U87MG cells assessed as accumulation at S phase at 1 uM after 24 hrs by flow cytometry. Type of series: functional, cell-based. To be noted: U-87MG ATCC. Summed up:
as §2

A short description of series [5]: Cell cycle arrest in human U87MG cells assessed as accumulation at G0/G1 phase at 33 nM after 24 hrs by flow cytometry. Format: functional, cell-based. To be noted: U-87MG ATCC. Summed up:
as §2
For orientation: Flow cytometry measures light scatter and fluorescence of single cells or particles in a stream.

A short description of series [6]: Cell cycle arrest in human U87MG cells assessed as accumulation at G2/M phase at 33 nM after 24 hrs by flow cytometry. Format: functional, cell-based. The note with it: U-87MG ATCC. Summed up:
as §2

The nature of series [7]: Cell cycle arrest in human U87MG cells assessed as accumulation at S phase at 33 nM after 24 hrs by flow cytometry. Type of series: functional, cell-based. To be noted: U-87MG ATCC. In short, it runs like this: as §2
The nature of series [8]: Cell cycle arrest in human U87MG cells assessed as accumulation at G2/M phase at 100 nM after 24 hrs by flow cytometry. Type of series: functional, cell-based. To be noted: U-87MG ATCC. In short, it runs like this:
as §2

Series [9] is described as follows: Cell cycle arrest in human U87MG cells assessed as accumulation at S phase at 100 nM after 24 hrs by flow cytometry. Format: functional, cell-based. The note with it: U-87MG ATCC. Summed up: as §2
Series [10] is described as follows: Cell cycle arrest in human U87MG cells assessed as accumulation at G0/G1 phase at 100 nM after 24 hrs by flow cytometry. Type of series: functional, cell-based. The note with it: U-87MG ATCC. Summed up: as §2
Series [11] in a line: Cell cycle arrest in human U87MG cells assessed as accumulation at G0/G1 phase at 3 uM after 24 hrs by flow cytometry. Format: functional, cell-based. The note with it: U-87MG ATCC. Summed up: as §2
A short description of series [12]: Cell cycle arrest in human U87MG cells assessed as accumulation at G2/M phase at 3 uM after 24 hrs by flow cytometry. Type of series: functional, cell-based. To be noted: U-87MG ATCC. In short, it runs like this:
as §2

Series [13] can be described thus: Cell cycle arrest in human U87MG cells assessed as accumulation at S phase at 3 uM after 24 hrs by flow cytometry. Format: functional, cell-based. To be noted: U-87MG ATCC. In short, it runs like this: as §2

For orientation: IC50 means the point on the concentration scale where inhibition reaches its midpoint. Higher therefore signals a need for much substance. `COc1cc([C@@H]2c3cc4c(cc3[C@@H](O[C@@H]3O[C@@H]5CO[C@@H](C)O[C@H]5[C@H](O)[C@H]3OC(=O)CCCC(=O)NCCCC[C@H](NC(=O)CNC(=O)[C@H](CCCNC(=N)N)NC(=O)[C@H](CO)NC(=O)CNC(=O)CNC(=O)[C@H](Cc3ccc(O)cc3)NC(=O)[C@H](Cc3ccccc3)NC(=O)[C@H](Cc3ccccc3)NC(=O)[C@@H](NC(=O)CCCC(=O)O[C@H]3[C@H](O[C@@H]5c6cc7c(cc6[C@@H](c6cc(OC)c(OC(=O)CN(C)C)c(OC)c6)[C@H]6C(=O)OC[C@@H]65)OCO7)O[C@@H]5CO[C@@H](C)O[C@H]5[C@@H]3O)C(C)O)C(=O)N[C@@H](CCCNC(=N)N)C(=O)N[C@@H](CC(N)=O)C(=O)N[C@@H](CC(N)=O)C(=O)N[C@@H](Cc3ccccc3)C(=O)N[C@@H](CCCCNC(=O)CCCC(=O)O[C@H]3[C@H](O[C@@H]5c6cc7c(cc6[C@@H](c6cc(OC)c(OC(=O)CN(C)C)c(OC)c6)[C@H]6C(=O)OC[C@@H]65)OCO7)O[C@@H]5CO[C@@H](C)O[C@H]5[C@@H]3O)C(=O)N[C@H](C(=O)N[C@@H](CCC(=O)O)C(=O)N[C@@H](CCC(=O)O)C(=O)N[C@@H](Cc3ccc(O)cc3)C(=O)O)[C@@H](C)O)[C@H]3COC(=O)[C@H]23)OCO4)cc(OC)c1OC(=O)CN(C)C` (some centres undefined): the figures for the IC50 (in the series with SK-HEP1; with NCI-H460; in [3]) were 48 nM, 148 nM and 330 nM, respectively. Further, the Activity in [1] worked out at 25.7%; in series [2], 70.8%; in series [4] it was 3.3%. The Kin with Brain is listed as 22 10^-4ml/g/s.

With `COc1cccc2c1C(=O)c1c(O)c3c(c(O)c1C2=O)C[C@@](O)(C(=O)COC(=O)CCC(=O)NCCCC[C@H](NC(=O)CNC(=O)[C@H](CCCNC(=N)N)NC(=O)[C@H](CO)NC(=O)CNC(=O)CNC(=O)[C@H](Cc1ccc(O)cc1)NC(=O)[C@H](Cc1ccccc1)NC(=O)[C@H](Cc1ccccc1)NC(=O)[C@@H](NC(=O)CCC(=O)OCC(=O)[C@]1(O)Cc2c(O)c4c(c(O)c2[C@@H](O[C@H]2C[C@H](N)[C@H](O)[C@H](C)O2)C1)C(=O)c1c(OC)cccc1C4=O)C(C)O)C(=O)N[C@@H](CCCNC(=N)N)C(=O)N[C@@H](CC(N)=O)C(=O)N[C@@H](CC(N)=O)C(=O)N[C@@H](Cc1ccccc1)C(=O)N[C@@H](CCCCNC(=O)CCC(=O)OCC(=O)[C@]1(O)Cc2c(O)c4c(c(O)c2[C@@H](O[C@H]2C[C@H](N)[C@H](O)[C@H](C)O2)C1)C(=O)c1c(OC)cccc1C4=O)C(=O)N[C@H](C(=O)N[C@@H](CCC(=O)O)C(=O)N[C@@H](CCC(=O)O)C(=O)N[C@@H](Cc1ccc(O)cc1)C(=O)O)[C@@H](C)O)C[C@@H]3O[C@H]1C[C@H](N)[C@H](O)[C@H](C)O1` (some centres undefined), the Activity in series [5] stood at 32.3%; in [6], 57.3%; in [7], 10.1%. Besides, the results for the IC50 (in the series with SK-HEP1; in the series on NCI-H460; in series [3]) were 4.6 nM, 7.3 nM and 6 nM, respectively. Besides, in the series with Brain, the Kin is reported as 31 10^-4ml/g/s.

As to `COc1cccc2c1C(=O)c1c(O)c3c(c(O)c1C2=O)C[C@@](O)(C(=O)CO)C[C@@H]3O[C@H]1C[C@H](N)[C@H](O)[C@H](C)O1` [DOXORUBICIN], the Activity in series [8] is 59.9%; in series [9], 8.9%; in series [10], 30.8%. Besides, the results for the IC50 (in the series on SK-HEP1; in the series on NCI-H460; in series [3]) were 10 nM, 11 nM and 18 nM, respectively. Further, in the series with Brain, the Kin is 2.5 10^-4ml/g/s.

Consider `COc1cc([C@@H]2c3cc4c(cc3[C@@H](O[C@@H]3O[C@@H]5CO[C@@H](C)O[C@H]5[C@H](O)[C@H]3O)[C@H]3COC(=O)[C@H]23)OCO4)cc(OC)c1O` [ETOPOSIDE], for which the values for the IC50 (with SK-HEP1; with NCI-H460; in series [3]) were 62 nM, 90 nM and 145 nM, respectively. The values for the Activity in series [11], in [12] and in series [13] were 8.9%, 87% and 4.2%, respectively. In addition, the Kin in the series with Brain was 0.9 10^-4ml/g/s.

In the case of `CC(=O)O[C@H]1C(=O)[C@@]2(C)[C@H]([C@H](OC(=O)c3ccccc3)[C@]3(O)C[C@H](OC(=O)[C@H](O)[C@@H](NC(=O)c4ccccc4)c4ccccc4)C(C)=C1C3(C)C)[C@]1(OC(C)=O)CO[C@@H]1C[C@@H]2O` [PACLITAXEL], in the series with Brain, the Kin is on record as 6.9 10^-4ml/g/s.
